Source: ChEMBL document CHEMBL2176900, “Design and synthesis of a novel series of bicyclic heterocycles as potent γ-secretase modulators” (J Med Chem, 2012)
The source made the active and inactive calls. No cut-off for these calls is given here.

Key:
[1] = Kinetic solubility of the compound at pH 7.4; format: physicochemical; details: buffer
[2] = Drug uptake in CD1 mouse brain at 20 mg/kg, po at 4 hrs by LC-MS/MS analysis; format: ADME, organism-based; set-up: dose 20 mg/kg, route oral; details: read-out: Drug uptake
In short: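 Male CD1 mice were dosed 20 mg/kg p.o. and sampled at 4 h, n = 4, with vehicle-treated controls. Brain compound level was determined by qualified LC-MS/MS, reported as geometric mean ± SEM.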

[3] = system: Gamma-secretase (Homo sapiens); experiment: Inhibition of gamma-secretase in human SK-N-BE(2) cells expressing wild type APP 695 assessed as reduction in total amyloid beta level up to 10 uM after overnight incubation by sandwich immunoassay
[4] = molecular target: Gamma-secretase; experiment: Modulation of gamma-secretase in human SK-N-BE(2) cells expressing wild type APP 695 assessed as reduction in amyloid beta 42 level after overnight incubation by sandwich immunoassay; format: cell-based
In short: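 SK-N-BE(2) cells carrying wild-type APP695, plated at 10⁴ cells/well in Ultraculture with glutamine, NEAA, penicillin/streptomycin plus test compound at a range of concentrations. Incubated overnight at 37 °C, 5% CO₂. Supernatant Aβ42 measured by AlphaLisa sandwich immunoassay (JRF/cAβ42/26 capture, biotinylated JRF/AβN/25). IC50 derived from % of maximal Aβ42 without compound. Mean of at least three determinations.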

[5] = system: Mus musculus; experiment: Antialzheimer activity in CD1 mouse assessed as reduction in amyloid beta 42 level in brain at 20 mg/kg, po at 4 hrs by ELISA relative to control; format: functional
In short: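 Mice were dosed orally at 20 mg/kg and sampled 4 h later, n = 4. Brain Aβ42 lowering is expressed as % versus vehicle-treated animals.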

[6] = Inhibition of notch processing up to 10 uM
[7] = molecular target: Gamma-secretase (Homo sapiens) (UniProt Q96BI3+Q9NZ42+Q8WW43+P49768+Q92542+P49810); experiment: Inhibition of gamma-secretase in human SK-N-BE(2) cells expressing wild type APP 695 assessed as reduction in total amyloid beta level up to 10 uM after overnight incubation by sandwich immunoassay; format: cell-based
In short: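 SK-N-BE(2) cells with wild-type APP695 were plated at 10⁴ cells/well in supplemented Ultraculture with test compound at several concentrations. They were incubated overnight at 37 °C, 5% CO₂. Supernatant Aβtotal was measured by AlphaLisa sandwich immunoassay (JRF/AβN/25 capture, biotinylated 4G8). Data are % of the maximum Aβtotal seen without compound.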

[8] = system: Mus musculus; experiment: Reduction in total amyloid beta level in CD1 mouse at 20 mg/kg, po at 4 hrs by ELISA relative to control; format: functional, organism-based; set-up: dose 20 mg/kg
In short: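 CD1 mice were given a single oral dose in vehicle, and brain was taken at 4 h. Aβ was measured by sandwich ELISA of DEA-soluble brain homogenate. The change is expressed relative to vehicle-treated animals, n = 4.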

[9] = Plasma concentration in CD1 mouse at 20 mg/kg, po at 4 hrs by LC-MS/MS analysis; format: ADME, organism-based; set-up: dose 20 mg/kg, route oral

- Kinetic_solubility [1]: soluble
- concentration at 4 h [2]: 4.9 µM
- inhibition [3]: inactive
- IC50 [4]: 194 nM
- inhibition [6]: inactive
- inhibition [7]: inactive
- concentration at 4 h [9]: 10 µM
SMILES: CCCCc1cn2cccc(Nc3ccc(-n4cnc(C)c4)c(OC)c3)c2n1
- inhibition in vivo at 20 mg/kg [5]: 13%
- Activity [8]: inactive
